Assays:
Format in all cases: functional
Mus musculus [1] = species on record: Mus musculus; assay: Analgesic activity by acetic acid writhing assay in mice; set-up: concentration or dose not given beside the values
Summary of the method: (§1)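 Mice received drug orally 30 min before an ip injection of 0.7% acetic acid (10 mL/kg). Writhes were counted 10–20 min after injection, and % inhibition was taken against a control group. ED50 and 95% confidence limits came from the Litchfield–Wilcoxon method.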

Rattus norvegicus [2] = assay: Antiinflammatory activity by Carrageenan edema assay in rats; set-up: concentration or dose not given beside the values; unit not given here
Summary of the method: (§2)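 Groups of six male Wistar rats (130–170 g) were dosed orally 60 min before a subplantar injection of 0.5% λ-carrageenin suspension (0.1 mL/rat) into the left hind paw. Foot volume was measured every 60 min for 360 min, and % swelling was compared with controls. ED50 and 95% confidence limits came from Litchfield–Wilcoxon. Screening used % edema inhibition at 100 mg/kg po.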

Mus musculus [3] = species on record: Mus musculus; assay: Inhibition of acetic acid induced writhing in mice.; summary of the method: as §1
Mus musculus [4] = species on record: Mus musculus; assay: Compound was evaluated for analgesic activity in Acetic acid writhing assay in mice; summary of the method: as §1
Mus musculus [5] = species on record: Mus musculus; assay: Compound was evaluated for analgesic activity in Pressure test in mice
Summary of the method: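 Groups of 10 male ddY mice (19–24 g) were dosed orally, and pain threshold to pressure was measured every 30 min for 120 min. A postdrug threshold raised more than 50% over the predrug value counted as positive. ED50 and 95% confidence limits came from Litchfield–Wilcoxon.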

Rattus norvegicus [6] = species on record: Rattus norvegicus; assay: Compound was evaluated for analgesic activity in Adjuvant-induced arthritic pain test in rats
Summary of the method: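 Groups of six male SD rats (160–200 g) received 0.5% Mycobacterium butyricum suspension (0.1 mL/rat) intradermally into the distal tail. After 15–18 days, rats that vocalized on gentle flexion were dosed orally, and the pain response was checked every 60 min for 300 min. Absence of response counted as positive. ED50 and 95% confidence limits came from Litchfield–Wilcoxon.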

Rattus norvegicus [7] = species on record: Rattus norvegicus; assay: Compound was evaluated for analgesic activity in Randall-Selitto test in normal foot rats
Rattus norvegicus [8] = assay: Compound was evaluated for antiinflammatory activity in rats by carrageenan edema test; summary of the method: as §2
Rattus norvegicus [9] = species on record: Rattus norvegicus; assay: Compound was evaluated for antipyretic activity in rats by yeast induced fever test
Summary of the method: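 Groups of six male Wistar rats (190–210 g) received 7.5% yeast suspension sc (10 mL/kg). Rats whose temperature rose by more than 1 °C were dosed orally 180 min later. Body temperature was recorded automatically every 60 min for 360 min, and % inhibition was compared with controls. ED50 and 95% confidence limits came from Litchfield–Wilcoxon.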

Rattus norvegicus [10] = species on record: Rattus norvegicus; assay: Compound was evaluated for analgesic activity in Randall-Selitto test in inflamed foot rats
Summary of the method: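 Groups of six male Wistar rats (90–110 g) received 20% yeast suspension (0.1 mL/rat) subplantar into the right hind paw, then oral drug 120 min later. Pain threshold was read every 60 min for 240 min. A rise of more than 50% over the control group counted as positive. ED50 and 95% confidence limits came from Litchfield–Wilcoxon.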

Rattus norvegicus [11] = assay: Compound was evaluated for antiinflammatory activity by Carrageenan edema assay in rats; summary of the method: as §2

Compound | Inhibition (Mus musculus [1]) [%] | Inhibition (Rattus norvegicus [2]) | ED50 (Mus musculus [3]) [mg/kg] | other results
COC(=O)n1c2cc(C)ccc2c2oc(C(=O)N3CCOCC3)cc21 | 1 | 2 | – | –
CC(C)(C)C(=O)n1c2cc(C(F)(F)F)ccc2c2oc(C(=O)N3CCOCC3)cc21 | 3 | 1 | – | –
CCCCCCn1c2cc(C(F)(F)F)ccc2c2oc(C(=O)N3CCOCC3)cc21 | 3 | 3 | 7.7 | –
CCCCCCCn1c2cc(C(F)(F)F)ccc2c2oc(C(=O)N3CCOCC3)cc21 | 3 | 3 | 17.8 | –
CC(C)CC(=O)n1c2cc(C(F)(F)F)ccc2c2oc(C(=O)N3CCOCC3)cc21 | 3 | 3 | 6 | –
CC(C)=CCn1c2cc(C(F)(F)F)ccc2c2oc(C(=O)N3CCOCC3)cc21 | 3 | 3 | 10.1 | –
CCOC(=O)n1c2cc(O)ccc2c2oc(C(=O)N3CCOCC3)cc21 | 2 | 1 | – | –
COC(=O)n1c2cc(OC)ccc2c2oc(C(=O)N3CCOCC3)cc21 | 1 | 1 | – | –
CC(C)COC(=O)n1c2cc(Cl)ccc2c2oc(C(=O)N3CCOCC3)cc21 | 2 | 2 | – | –
CCOC(=O)n1c2cc(C)ccc2c2oc(C(=O)N3CCOCC3)cc21 | 2 | 3 | – | –
CCOC(=O)n1c2cc(C(F)(F)F)ccc2c2oc(C(=O)N3CCOCC3)cc21 | 3 | 3 | 35.6 | –
CCCCOC(=O)n1c2cc(C(F)(F)F)ccc2c2oc(C(=O)N3CCOCC3)cc21 | 3 | 3 | 21.4 | –
COC(=O)n1c2cc(Cl)ccc2c2oc(C(=O)N3CCOCC3)cc21 | 1 | 1 | – | –
CCCOC(=O)n1c2cc(F)ccc2c2oc(C(=O)N3CCOCC3)cc21 | 2 | 1 | – | –
Cc1ccc2c3oc(C(=O)N4CCOCC4)cc3n(C(=O)OCC(C)C)c2c1 | 2 | 2 | – | –
COC(=O)n1c2cc(C(F)(F)F)ccc2c2oc(C(=O)N3CCOCC3)cc21 | 1 | 1 | – | –
CCCOC(=O)n1c2ccccc2c2oc(C(=O)N3CCOCC3)cc21 | 1 | 1 | – | –
Cc1ccc2c3oc(C(=O)N4CCOCC4)cc3n(C(=O)OC(C)C)c2c1 | 3 | 3 | 26 | –
CCCCOC(=O)n1c2cc(Cl)ccc2c2oc(C(=O)N3CCOCC3)cc21 | 3 | 2 | – | –
CCCCOC(=O)n1c2cc(OC)ccc2c2oc(C(=O)N3CCOCC3)cc21 | 2 | 1 | – | –
CCCCOC(=O)n1c2ccccc2c2oc(C(=O)N3CCOCC3)cc21 | 1 | 1 | – | –
CC(C)OC(=O)n1c2cc(F)ccc2c2oc(C(=O)N3CCOCC3)cc21 | 2 | 1 | – | –
COC(=O)n1c2cc(F)ccc2c2oc(C(=O)N3CCOCC3)cc21 | 1 | 1 | – | –
CCCCn1c2cc(C(F)(F)F)ccc2c2oc(C(=O)N3CCOCC3)cc21 | 3 | 3 | 29.5 | –
CCCOC(=O)n1c2cc(OC)ccc2c2oc(C(=O)N3CCOCC3)cc21 | 2 | 1 | – | –
CCCCC(CC)C(=O)n1c2cc(C(F)(F)F)ccc2c2oc(C(=O)N3CCOCC3)cc21 (stereo unspecified) | 3 | 3 | 0.7 | ED50 (Mus musculus [4]): 0.7 mg/kg; ED50 (Mus musculus [5]): 7 mg/kg; ED50 (Rattus norvegicus [6]): 1.7 mg/kg; ED50 (Rattus norvegicus [7]): 5.9 mg/kg; ED50 (Rattus norvegicus [8]): 5.4 mg/kg; ED50 (Rattus norvegicus [9]): 0.059 mg/kg; ED50 (Rattus norvegicus [10]): 1.7 mg/kg
COc1ccc2c3oc(C(=O)N4CCOCC4)cc3n(C(=O)OCC(C)C)c2c1 | 3 | 1 | – | –

Compound | Inhibition (Mus musculus [1]) [%] | Inhibition (Rattus norvegicus [2]) | ED50 (Mus musculus [3]) [mg/kg] | other results
CC(C)COC(=O)n1c2ccccc2c2oc(C(=O)N3CCOCC3)cc21 | 1 | 1 | – | –
CCOC(=O)n1c2cc(F)ccc2c2oc(C(=O)N3CCOCC3)cc21 | 1 | 1 | – | –
CC(C)COC(=O)n1c2cc(F)ccc2c2oc(C(=O)N3CCOCC3)cc21 | 2 | 1 | – | –
CCOC(=O)n1c2cc(Cl)ccc2c2oc(C(=O)N3CCOCC3)cc21 | 1 | 2 | – | –
CC(C)COC(=O)n1c2cc(C(F)(F)F)ccc2c2oc(C(=O)N3CCOCC3)cc21 | 2 | 2 | – | –
COC(=O)n1c2ccccc2c2oc(C(=O)N3CCOCC3)cc21 | 1 | – | – | Inhibition (Rattus norvegicus [11]): 2%
CCCOC(=O)n1c2cc(Cl)ccc2c2oc(C(=O)N3CCOCC3)cc21 | 2 | 2 | – | –
COC(=O)n1c2cc(O)ccc2c2oc(C(=O)N3CCOCC3)cc21 | 1 | 1 | – | –
CCCCCCCCn1c2cc(C(F)(F)F)ccc2c2oc(C(=O)N3CCOCC3)cc21 | – | 3 | – | –
CC(C)C(=O)n1c2cc(C(F)(F)F)ccc2c2oc(C(=O)N3CCOCC3)cc21 | 3 | 3 | 7.3 | –
CCCCCn1c2cc(C(F)(F)F)ccc2c2oc(C(=O)N3CCOCC3)cc21 | 3 | 3 | 10.9 | –
CC(C)CCn1c2cc(C(F)(F)F)ccc2c2oc(C(=O)N3CCOCC3)cc21 | 3 | 3 | 5.1 | –
CCCCCCCCC(=O)n1c2cc(C(F)(F)F)ccc2c2oc(C(=O)N3CCOCC3)cc21 | 3 | 2 | – | –
CCCOC(=O)n1c2cc(C)ccc2c2oc(C(=O)N3CCOCC3)cc21 | 2 | 1 | – | –
CCOC(=O)n1c2ccccc2c2oc(C(=O)N3CCOCC3)cc21 | 1 | 1 | – | –
O=C(Cn1c(=O)sc2ccc(Cl)cc21)N1CCN(CCO)CC1 [TIARAMIDE] | – | – | 74 | ED50 (Mus musculus [5]): 116 mg/kg; ED50 (Rattus norvegicus [6]): 176 mg/kg; ED50 (Rattus norvegicus [7]): > 160 mg/kg; ED50 (Rattus norvegicus [8]): 119 mg/kg; ED50 (Rattus norvegicus [9]): 171 mg/kg; ED50 (Rattus norvegicus [10]): 94.6 mg/kg
CC(C)OC(=O)n1c2cc(Cl)ccc2c2oc(C(=O)N3CCOCC3)cc21 | 3 | 3 | 21.4 | –
CC(C)CCCn1c2cc(C(F)(F)F)ccc2c2oc(C(=O)N3CCOCC3)cc21 | 3 | 3 | 6 | –
CC(C)OC(=O)n1c2ccccc2c2oc(C(=O)N3CCOCC3)cc21 | 2 | 2 | – | –
COc1ccc2c3oc(C(=O)N4CCOCC4)cc3n(C(=O)OC(C)C)c2c1 | 2 | 1 | – | –
CCCCOC(=O)n1c2cc(C)ccc2c2oc(C(=O)N3CCOCC3)cc21 | 2 | 1 | – | –
CCCOC(=O)n1c2cc(C(F)(F)F)ccc2c2oc(C(=O)N3CCOCC3)cc21 | 3 | 3 | 34.6 | –
CCCCC(=O)n1c2cc(C(F)(F)F)ccc2c2oc(C(=O)N3CCOCC3)cc21 | 3 | 3 | 34.5 | –
CC(C)OC(=O)n1c2cc(C(F)(F)F)ccc2c2oc(C(=O)N3CCOCC3)cc21 | 3 | 3 | 4.7 | –
CC(C)Cn1c2cc(C(F)(F)F)ccc2c2oc(C(=O)N3CCOCC3)cc21 | 2 | 3 | – | –
CCCCOC(=O)n1c2cc(F)ccc2c2oc(C(=O)N3CCOCC3)cc21 | 2 | 1 | – | –
CCOC(=O)n1c2cc(OC)ccc2c2oc(C(=O)N3CCOCC3)cc21 | 1 | 1 | – | –
